Series [1] in a line: Inhibition of Mycobacterium tuberculosis leucyl-tRNA synthetase assessed as reduction of [14C]-L-leucine ligation to tRNA incubated for 5 mins by scintillation counting method in presence of ATP. In outline:
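His-tag Ni-NTA-purified M. tuberculosis LeuRS (25 nM) expressed in E. coli Rosetta (DE3). Buffer: 100 mM Tris-HCl pH 8.0, 10 mM MgCl2, 2 mM DTT, 90 µM [14C]-L-leucine, 4 mg/ml E. coli tRNA. Inhibitor (DMSO) preincubated 5 min at 37 °C; started with 2 mM ATP (final). TCA-quenched, scintillation-counted; at least triplicates averaged for IC50.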

The test system of series [2] is Mycobacterium tuberculosis. Description: Antimicrobial activity against Mycobacterium tuberculosis H37Rv assessed as growth inhibition after 5 days by fluorescence analysis. The following applies: 120 h.
Series [3] deals with Leucine--tRNA ligase, cytoplasmic (Homo sapiens, UniProt Q9P2J5). Description: Inhibition of human leucyl-tRNA synthetase assessed as reduction of [14C]-L-leucine ligation to tRNA incubated for 5 mins by scintillation counting method in presence of ATP.
Sequence of Leucine--tRNA ligase, cytoplasmic (Q9P2J5 whole entry): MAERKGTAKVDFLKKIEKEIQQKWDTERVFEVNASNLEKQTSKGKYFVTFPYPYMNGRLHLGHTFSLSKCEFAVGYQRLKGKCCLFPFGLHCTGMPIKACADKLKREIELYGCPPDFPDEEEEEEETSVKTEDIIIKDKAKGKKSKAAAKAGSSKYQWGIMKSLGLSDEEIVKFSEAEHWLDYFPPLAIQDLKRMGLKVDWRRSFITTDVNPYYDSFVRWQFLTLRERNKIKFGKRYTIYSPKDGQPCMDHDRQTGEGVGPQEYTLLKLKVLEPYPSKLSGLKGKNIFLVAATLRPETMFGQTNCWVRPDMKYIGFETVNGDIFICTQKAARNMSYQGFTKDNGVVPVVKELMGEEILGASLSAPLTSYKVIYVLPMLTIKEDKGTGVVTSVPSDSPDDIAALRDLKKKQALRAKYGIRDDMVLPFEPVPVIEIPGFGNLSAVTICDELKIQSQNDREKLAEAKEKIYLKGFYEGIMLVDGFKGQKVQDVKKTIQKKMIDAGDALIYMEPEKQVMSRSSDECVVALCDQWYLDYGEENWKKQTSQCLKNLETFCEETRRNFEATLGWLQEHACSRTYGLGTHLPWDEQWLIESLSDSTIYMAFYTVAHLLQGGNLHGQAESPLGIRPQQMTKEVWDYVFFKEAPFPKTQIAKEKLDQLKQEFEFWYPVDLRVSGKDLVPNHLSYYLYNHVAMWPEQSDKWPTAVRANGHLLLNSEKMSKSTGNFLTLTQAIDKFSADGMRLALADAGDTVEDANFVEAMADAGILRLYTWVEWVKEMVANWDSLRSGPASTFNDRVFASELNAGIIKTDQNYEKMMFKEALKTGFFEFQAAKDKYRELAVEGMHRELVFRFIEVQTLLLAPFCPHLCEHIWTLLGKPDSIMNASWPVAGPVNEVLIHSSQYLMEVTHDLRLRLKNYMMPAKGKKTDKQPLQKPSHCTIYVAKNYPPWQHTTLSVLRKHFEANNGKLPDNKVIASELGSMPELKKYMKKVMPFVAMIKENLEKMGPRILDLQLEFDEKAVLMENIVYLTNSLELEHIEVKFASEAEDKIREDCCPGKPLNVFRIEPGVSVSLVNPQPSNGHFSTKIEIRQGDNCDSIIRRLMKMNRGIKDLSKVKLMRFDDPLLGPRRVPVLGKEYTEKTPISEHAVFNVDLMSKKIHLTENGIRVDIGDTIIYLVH
Series [4] has as its system Mycobacterium tuberculosis. Description: Antimicrobial activity against Mycobacterium tuberculosis infected in mouse J774 cells assessed as log reduction of bacterial burden at 0.8 ug/ml after 7 days. The class given is functional. In outline: (§1)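 J774 cells in RPMI 1640 with L-glutamine/FBS, 2.0*10^5 per well, then switched to 1% FBS. Infected 4 h at MOI 5, washed, drug added for 7 days. At 0 and 7 d, lysed with SDS, DNase-treated and plated on 7H10 agar for CFU. Log reduction is from 0 h to day 7; duplicates, rifampin positive control.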

Series [5] concerns Mycobacterium tuberculosis. Description: Antimicrobial activity against Mycobacterium tuberculosis infected in mouse J774 cells assessed as log reduction of bacterial burden at 8 ug/ml after 7 days. The class given is functional. In outline: as §1
For series [6], the system named is Mycobacterium tuberculosis. Description: Antimicrobial activity against Mycobacterium tuberculosis infected in mouse J774 cells assessed as log reduction of bacterial burden at 80 ug/ml after 7 days. The class given is functional. In outline: as §1
Series [7] in a line: Cytotoxicity against mouse J774 cells assessed as cell viability at 0.8 ug/ml by MTT assay. The format is cell-based. The following applies: read-out: Activity. In outline: (§2)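 MTT proliferation assay on uninfected J774 macrophages, run in parallel with the intracellular infection assay at the same three concentrations. Reported as percentage viability.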
Series [8] can be described thus: Cytotoxicity against mouse J774 cells assessed as cell viability at 8 ug/ml by MTT assay. The following applies: read-out: Activity. The format is cell-based. In outline:
as §2
(Formazan colour is commonly taken as a measure of viable cells.)

Series [9] in a line: Cytotoxicity against mouse J774 cells assessed as cell viability at 80 ug/ml by MTT assay. The format is cell-based. Particulars: read-out: Activity. In outline: as §2

Values after ≈ are worked out from the molar mass of the structure shown.

These results are taken from ChEMBL document CHEMBL3763142, “Discovery of potent anti-tuberculosis agents targeting leucyl-tRNA synthetase” (Bioorg Med Chem, 2016).

What is called IC50 is the point on the concentration scale where inhibition reaches its midpoint. With `CC(/C=C1\SC(=S)N(CCC(=O)Nc2ccc(O)cc2)C1=O)=C\c1ccccc1`, the IC50 in series [1] came out at 22.2 µM.

What is called IC90 is the point of the concentration-response curve where the effect stands at 90%. For orientation: MIC means the least concentration at which growth counts as inhibited. On to `CCOC(=O)c1sc(N/N=C/c2ccc(O)c(OC)c2)nc1C`, for which, in series [2], the IC50 turned out to be 59 µM, the IC90 was above 200 µM and the MIC was found to be 81 µM (≈ 27.2 µg/mL). Also, in series [1], the IC50 worked out at 11.4 µM. In addition, the half-inhibitory concentration (IC50) in series [3] worked out at 116 µM.

For `O=[N+]([O-])c1cccc(-c2csc(N/N=C/c3cccc(O)c3)n2)c1`, in series [1], the IC50 is above 20 µM.

As for `O=[N+]([O-])c1cc(/C=N\Nc2nccs2)ccc1O`, in [2], the IC50 turned out to be 59.4 µM and the IC90 was above 100 µM. In addition, the IC50 in [1] worked out at 20 µM.

As for `COc1cc(/C=N/Nc2nccs2)ccc1O`, the IC50 in series [1] is above 20 µM.

On to `COc1cc(/C=N/Nc2nc(C)cs2)cc(Br)c1O`, for which the IC50 in series [1] is above 20 µM.

Regarding `O=[N+]([O-])c1ccc(-c2csc(N/N=C\c3ccc(O)c([N+](=O)[O-])c3)n2)cc1`, in [2], the IC50 is above 100 µM and the IC90 was above 100 µM. Besides, the IC50 in series [1] is 20 µM.

As to `CC(=O)c1sc(N/N=C/c2cc(Br)ccc2O)nc1C`, the IC50 in series [1] is above 20 µM.

Take `Oc1ccc(/C=N/Nc2nc(-c3ccccc3)c(-c3ccccc3)s2)cc1`: the IC50 in series [1] is above 20 µM.

As to `COc1cc(/C=N/Nc2nc(-c3ccc(Br)cc3)cs2)cc(OC)c1OC`, the IC50 in series [1] is above 20 µM.

Turning to `COc1cc(/C=N\Nc2nc(-c3ccc(Br)cc3)cs2)cc([N+](=O)[O-])c1O`, the Activity is 1.96 deltalog10CFU in series [4], 1.42 deltalog10CFU in series [5] and 1.2 deltalog10CFU in series [6]. The viability at 0.8 ug/ml in [7] was determined as 100%. The viability at 8 ug/ml in [8] is below 10%. In series [9], the viability at 80 ug/ml came to 10%. In addition, the values for the IC50 in [2], in series [1] and in series [3] were 10 µM, 6 µM and 116 µM, respectively. The IC90 in [2] is 13.5 µM. In series [2], the MIC turned out to be 25 µM (≈ 11.2 µg/mL).

`COc1cc(/C=N/Nc2nc(-c3ccccc3)cs2)cc(Br)c1O`: the half-maximal inhibitory concentration (IC50) in [1] is above 20 µM.

For the compound `COc1cc(/C=N/Nc2nccs2)cc(OC)c1O`, in [1], the IC50 is above 20 µM.

Regarding `CCOC(=O)Cc1csc(N/N=C/c2cc(Br)c(O)c(Br)c2)n1`, the 50% inhibitory concentration (IC50) in series [1] is above 20 µM.

Take `COc1cc(/C=N/Nc2nc(-c3cccc([N+](=O)[O-])c3)cs2)cc(Br)c1O`: the IC50 in [1] is above 20 µM.

Regarding `COc1cc(/C=N/Nc2nc(-c3cccc([N+](=O)[O-])c3)cs2)cc(OC)c1O`, the IC50 in series [1] was above 20 µM.

With `COc1cc(/C=N/Nc2nc(-c3ccc(Cl)cc3Cl)cs2)ccc1O`, the IC50 in series [1] was above 20 µM.

Regarding `O=[N+]([O-])c1ccc(-c2csc(N/N=C/c3cc(Br)c(O)c(Br)c3)n2)cc1`, in series [2], the IC50 worked out at 130 µM, the IC90 is above 200 µM and the MIC is above 200 µM. For the same compound, in series [1], the IC50 was found to be 2.27 µM. Also, the IC50 in series [3] worked out at 18.7 µM.

On to `COc1cc(/C=N/Nc2nc(-c3ccccc3)cs2)cc(OC)c1O`, for which the IC50 in series [1] was above 20 µM.

Consider `Oc1ccc(Br)cc1/C=N/Nc1nccs1`, for which the IC50 in series [1] is above 20 µM.

`COc1cc(/C=N/Nc2nc(-c3ccc(Cl)cc3)cs2)cc(Br)c1O`: in [2], the IC50 worked out at 200 µM, the IC90 is above 200 µM and the MIC is above 200 µM. In addition, the IC50 in series [1] came out at 4.54 µM. Moreover, the half-maximal inhibitory concentration (IC50) in [3] is 27.6 µM.

Turning to `Cc1nc(N/N=C/c2ccc(O)cc2)sc1C`, the IC50 in series [1] is above 20 µM.

With `O=C(O)c1ccc(/C=N/Nc2nccs2)cc1`, the IC50 in [1] is above 20 µM.

On to `O=[N+]([O-])c1ccc(-c2csc(N/N=C/c3cc(Br)cc(Br)c3O)n2)cc1`, for which, in [2], the IC50 came out at 86 µM, the IC90 is above 200 µM and the MIC was above 200 µM. In addition, the IC50 in series [1] stood at 19.3 µM.

Consider `CC(/C=C1\SC(=S)N(CCC(=O)Nc2ccc(C(=O)O)c(O)c2)C1=O)=C\c1ccccc1`, for which, in series [1], the IC50 is above 50 µM.

Turning to `COc1cc(/C=N/Nc2nc(C)c(C(C)=O)s2)cc(Br)c1O`, the IC50 in [1] was above 20 µM.

As to `COc1cc(/C=N\Nc2nc(-c3ccc([N+](=O)[O-])cc3)cs2)cc([N+](=O)[O-])c1O`, in series [2], the IC50 was found to be 20.6 µM, the IC90 came to 28.8 µM and the MIC is 50 µM (≈ 20.8 µg/mL). Also, in series [1], the IC50 is 8 µM. Besides, the IC50 in series [3] is 45.8 µM.

For the compound `COc1cc(/C=N/Nc2nc(-c3cccc([N+](=O)[O-])c3)cs2)ccc1O`, in series [2], the IC50 is above 200 µM, the IC90 was above 200 µM and the MIC is above 200 µM. Also, in series [1], the IC50 amounted to 15.9 µM.

As for `COc1cc(/C=N/Nc2nccs2)cc(Br)c1O`, in [1], the half-maximal inhibitory concentration (IC50) was above 20 µM.

On to `COc1ccc(/C=N/Nc2nc(-c3ccccc3)c(-c3ccccc3)s2)cc1O`, for which the IC50 in [1] was above 20 µM.

`COc1cc(/C=N/Nc2nc(-c3ccccc3)c(-c3ccccc3)s2)cc(OC)c1O`: the IC50 in series [1] was above 20 µM.

Regarding `O=[N+]([O-])c1cccc(-c2csc(N/N=C/c3ccccc3O)n2)c1`, the IC50 in [1] was above 20 µM.

For `CO[C@H]1/C=C/O[C@@]2(C)Oc3c(C)c(O)c4c(O)c(c(/C=N/N5CCN(C)CC5)c(O)c4c3C2=O)NC(=O)/C(C)=C\C=C\[C@H](C)[C@H](O)[C@@H](C)[C@@H](O)[C@@H](C)[C@H](OC(C)=O)[C@@H]1C` [RIFAMPIN], the results for the Activity in [4], in series [5] and in [6] were 1.06 deltalog10CFU, 2.39 deltalog10CFU and 2.86 deltalog10CFU, respectively. Besides, the viability at 0.8 ug/ml in series [7] amounted to 95%. The viability at 8 ug/ml in [8] amounted to 85%. The viability at 80 ug/ml in series [9] was 73%.
